KLK5 inh = kallikrein 5 (human) inhibition | recombinant hK5, fluorogenic AMC substrate cleavage | Q9Y337 | AID 873 | hit rate 0.59% among 210,000 | inhibition, % at 5 µM;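 active = inhibition of 40% or more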
Thrombin inh = blocks human thrombin protease activity. hit rate 0.26% among 220,000. inhibition, % at 5 µM. P00734. alpha-thrombin, Boc-VPR-AMC fluorogenic substrate cleavage;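 active = inhibition at or above 40%; inactive = inhibition below 40%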
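Material: human alpha-thrombin enzyme / Medium: pH 7.5 Tris (50 mM) with NaCl 150 mM, Tween 20 0.05% / Compound: single-point dosing at 5 µM, 0.2% DMSO / Incubation: enzyme reaction carried out at room temperature / Detection: AMC fluorescence, 355/460 nm / Read-out basis: percent inhibition scaled between no-compound controls and no-enzyme blanks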
Lipid droplet = hepatic lipid droplet formation modulation; hit rate 0.4% among 240,000; inhibition, % at 6.5 µM; AID 1656; AML12 mouse hepatocytes, oleate lipid droplets, BODIPY imaging;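 active = lipid droplet intensity inhibited by at least 50%, with more than 500 cells counted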
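Assay system: AML12 hepatocytes (mouse) / Also added: 100 µM oleic acid challenge / Times: overnight treatment with compound plus oleate / Detection: high-content imaging of BODIPY-stained droplets and DAPI nuclei / Evaluation: % inhibition of lipid droplet signal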
FXIIa inh 1536 = blocks human coagulation factor XIIa protease activity; hit rate 0.3% among 220,000; purified FXIIa, Boc-QGR-AMC fluorogenic substrate, 2 h; P00748; inhibition, % at 5 µM; AID 800; in the data active = inhibition above about 40%
Calb biofilm kill = mixtures killing C. albicans biofilm; C. albicans biofilm persisters + clotrimazole, fluorescence viability; primary screen in compound mixtures of four per well; AID 1242; hit rate 0.02% among 120,000; inhibition, % at 7.6 µM;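 active = inhibition above 30.3% in the primary screen of four-compound pools, then above 30% when the compound was retested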;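 also: compounds exposed to preformed 24 h biofilms for 48 h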
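Assay system: C. albicans biofilms / Medium: RPMI/MOPS medium, pH 7.0 / Schedule: biofilm formation 24 h, compound exposure 48 h, 37 °C / Measured by: Alamar Blue fluorescence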
FXIa inh 1536 = inhibitors of human coagulation factor XIa. P03951. purified FXIa, Boc-Glu-Ala-Arg-AMC fluorogenic substrate. inhibition, % at 5 µM. hit rate 0.14% among 220,000. AID 798;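 active = inhibition of at least 40%; inactive = inhibition below 40%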;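 also: fluorescence of freed AMC excited at 355 nm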
Target sequence (P03951 19-387 limits assumed): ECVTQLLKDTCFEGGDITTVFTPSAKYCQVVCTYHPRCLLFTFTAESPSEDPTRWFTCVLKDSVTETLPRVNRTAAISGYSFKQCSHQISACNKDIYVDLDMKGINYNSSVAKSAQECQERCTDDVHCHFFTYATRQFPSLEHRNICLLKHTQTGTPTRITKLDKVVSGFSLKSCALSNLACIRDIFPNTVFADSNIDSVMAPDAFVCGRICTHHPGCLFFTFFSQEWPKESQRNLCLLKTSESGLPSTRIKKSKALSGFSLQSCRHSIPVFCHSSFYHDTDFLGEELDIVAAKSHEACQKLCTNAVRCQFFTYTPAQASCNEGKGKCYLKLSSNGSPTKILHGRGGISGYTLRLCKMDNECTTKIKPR
Target sequence (P03951 388-625 limits assumed): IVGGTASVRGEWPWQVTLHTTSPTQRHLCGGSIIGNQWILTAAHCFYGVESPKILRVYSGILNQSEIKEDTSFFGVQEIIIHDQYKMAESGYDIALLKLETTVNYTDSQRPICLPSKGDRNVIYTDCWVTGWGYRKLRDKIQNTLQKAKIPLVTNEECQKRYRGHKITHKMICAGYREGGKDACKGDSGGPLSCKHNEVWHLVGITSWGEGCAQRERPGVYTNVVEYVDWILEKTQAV
Hep lipid conf = confirmation of inhibitors of hepatic lipid droplet formation | shares compounds with Lipid droplet | AML12 mouse hepatocytes, BODIPY lipid droplet imaging; droplets induced with 100 µM oleic acid | inhibition, % at 5.2 µM | hit rate 65% among 870 | AID 463183;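 active = inhibition of lipid droplet metric at least 50%, with more than 300 cells in each of four replicates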
AML12 cytotox = counter-screen for cytotoxicity in AML12 mouse hepatocytes. shares compounds with Lipid droplet. DAPI nuclear morphology cytotoxicity imaging; active compounds read high; cells fed 100 µM oleate overnight. z-score at 5 µM. hit rate 3% among 870. AID 463200; in the data active = z-score above about 6.3;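 also: compound exposure lasted overnight at 37 °C before fixation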
AML12 tox ATP = AML12 hepatocyte cytotoxicity, confirmed; AML12 mouse hepatocyte viability, ATP luminescence; cells loaded with 100 µM oleic acid; shares compounds with Lipid droplet; cytotoxicity, % at 50 µM; AID 463219; 530 tested, under 10 active;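 active = cytotoxicity above 50% in each of four replicates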;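 also: compound exposure lasted overnight at 37 °C before the ATP read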
Of the large screens only hits and unclear results are named; the others gave an inactive call (follow-up assays come after a bar, where shown). Sampled rows, rich in hits. Any-hit rate of the full collection: about 1.1%.

O=C(Nc1nc(-c2ccccc2)cs1)C1CCCCN1S(=O)(=O)c1ccc(Cl)cc1 (stereo not drawn)	Lipid droplet 61.9 (no result: Calb biofilm kill) | Hep lipid conf 91.0 | AML12 cytotox inactive | AML12 tox ATP inactive
COc1cc(N2CCCC2)c(OC)cc1/C=C(/C#N)c1ccc(F)cc1	Lipid droplet 50 | Hep lipid conf inactive | AML12 cytotox inactive
COc1cc2c3nnc(-c4ccc(F)cc4)c-3cn(Cc3cccc(C)c3)c2cc1OC	Lipid droplet 54.3 (no result: Calb biofilm kill) | Hep lipid conf inactive | AML12 cytotox inactive
CCCCOc1ccc(C(C)NC(=O)CCS(=O)(=O)Cc2ccc(C)cc2)cc1 (stereo not drawn)	Lipid droplet 51.8 | Hep lipid conf 103.0 | AML12 cytotox inactive
CCCn1c(O)c(C=Nc2ccccc2)sc1=S	none
Cc1coc2cc3oc(=O)cc(C)c3cc12	Lipid droplet 52.5 | Hep lipid conf inactive | AML12 cytotox inactive
CCOc1ccc(NS(=O)(=O)c2ccc(C(=O)N3CCC3)cc2)cc1	Lipid droplet 71 (no result: KLK5 inh, Thrombin inh, FXIIa inh 1536, Calb biofilm kill, FXIa inh 1536) | Hep lipid conf 99 | AML12 cytotox inactive | AML12 tox ATP inactive
CC(C)(C)CC(=O)N1CCN(Cc2ccc3c(c2)OCO3)CC1	none (no result: KLK5 inh, Thrombin inh, FXIIa inh 1536, Calb biofilm kill, FXIa inh 1536)
COc1ccccc1/C=C/CN1CCC(Oc2cc(C(=O)NC3CC3)ccc2OC)CC1	none (no result: KLK5 inh, Thrombin inh, FXIIa inh 1536, Calb biofilm kill, FXIa inh 1536)
COc1cc(C=O)ccc1OCC(=O)N1CCCC1	none
CCn1nc(CC(C)C)cc1C(=O)N1CCCC(Nc2ccc(OC)cc2)C1 (stereo not drawn)	none (no result: KLK5 inh, Thrombin inh, FXIIa inh 1536, Calb biofilm kill, FXIa inh 1536)
c1ccc(Oc2cccc(CN3CCCCC3)c2)cc1	Lipid droplet 56.2 (no result: Calb biofilm kill) | Hep lipid conf inactive | AML12 cytotox inactive
CCOC(=O)CNC(=O)CSc1nnc(-c2ccc(OC)cc2)n1CC	none
CN(NC1OC(=O)c2ccccc21)c1ccc(Cl)cc1[N+](=O)[O-] (stereo not drawn)	none
CC(C)OC(=O)/C(=C/c1ccc2c(c1)c1ccccc1n2C)NC(=O)c1ccccc1	Lipid droplet 53 | Hep lipid conf 96 | AML12 cytotox inactive | AML12 tox ATP inactive
Cc1cccc(NC(=O)c2nc[nH]c2C(=O)NCC(=O)OC(C)(C)C)c1	Lipid droplet 52 | Hep lipid conf inactive | AML12 cytotox inactive
CC(C)Oc1ccc(C2CC(=O)N(Nc3ccc([N+](=O)[O-])cc3[N+](=O)[O-])C2=O)cc1 (stereo not drawn)	none
O=C(NCc1ccc(C(=O)O)cc1)OCc1ccccc1	Lipid droplet 63.0 | Hep lipid conf inactive | AML12 cytotox inactive
CCCCNC(=O)C1Cc2cc(S(=O)(=O)N3CCCC3)ccc2N1C(C)=O (stereo not drawn)	none (no result: KLK5 inh, Thrombin inh, FXIIa inh 1536, Calb biofilm kill, FXIa inh 1536)
O=C(C1CCCN(Cc2ccccc2[N+](=O)[O-])C1)N1CCCCC1 (stereo not drawn)	none (no result: KLK5 inh, Thrombin inh, FXIIa inh 1536, Calb biofilm kill, FXIa inh 1536)
COc1ccccc1NS(=O)(=O)c1ccc(N/N=C/c2c(C)nn(-c3ccccc3)c2N2CCCC2)c([N+](=O)[O-])c1	Lipid droplet 100 | Hep lipid conf 114 | AML12 cytotox inactive | AML12 tox ATP inactive
CC(=O)Nc1cccc(OCC(=O)NC(C)c2ccc3ccccc3c2)c1 (stereo not drawn)	Lipid droplet 68 (no result: KLK5 inh, Thrombin inh, FXIIa inh 1536, Calb biofilm kill, FXIa inh 1536) | Hep lipid conf inactive | AML12 cytotox inactive
CCc1cc2c(=O)c(-c3nc4ccccc4n3C)c(C)oc2c(CN2CCN(C)CC2)c1O	none (no result: Calb biofilm kill)
C=CCN1C(=O)c2ccccc2Sc2ccc(C(=O)NCC(OC)OC)cc21	Lipid droplet 54.7 (no result: KLK5 inh, Thrombin inh, FXIIa inh 1536, Calb biofilm kill, FXIa inh 1536) | Hep lipid conf inactive | AML12 cytotox inactive
Oc1c(/C=C/C=C/C=Nc2ccccc2)sc(=S)n1Cc1ccccc1	Lipid droplet 74 | Hep lipid conf 76 | AML12 cytotox inactive | AML12 tox ATP inactive

Assay outcomes (PubChem BioAssay)
